First the molecules themselves.
B1: tRNA (parent)
chain: GUUCCGUUGGCGUAAUGGUAACGCGUCUCCCUCCUAAGGAGAAGACUGCGGGUUCGAGUCCCGUACGGAACG

Variants at the floor of the assay were thinned out.

This data set covers variants of B1. The data set is described as follows: yeast fitness relative to wild type (ratio to wild type); higher = fitter; tRNA-Arg(CCU), competitive growth, 37 C, YPD. An outline of the steps: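 For this measurement, the tRNA-Arg(CCU) gene was varied by chemical synthesis at a 3% per-site mutation rate across 69 sites, and each variant was placed at the native genomic locus in Saccharomyces cerevisiae. The pooled strains went through a 24-hour competition in YPD at 37°C in six parallel replicates, with amplicons from start and end populations read by 100-nucleotide paired-end sequencing. Darwinian fitness relative to wild type followed from the change in each genotype's frequency. Genotypes needed ≥ 100 starting reads, and estimates < 0.5 were set to 0.5.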
In the case of U3A C24G C33G C55U, the yeast fitness was not above 0.5.
The same measure for U3A C46G: 0.982.
As to U3A A20U A45U G58C G67C, the yeast fitness was not above 0.5.
For the variant U2G G18C U26A C33U C46U A57C, the yeast fitness was not above 0.5.
Take U3A C11A C33U G68C: the yeast fitness is not above 0.5.
U3A A40G U53A: the yeast fitness was not above 0.5.
U2G U28G G51C U64A C66U A69C: the yeast fitness was not above 0.5.
The same measure for U3A A15C G17C: 0.507; for U3A C30G G68A: not above 0.5; for U2G C46A G68C: not above 0.5.
For U2G G12A U13A G25C U28A C33A G63C U64C, the yeast fitness was not above 0.5.
On to U2G U19G A70C, for which the yeast fitness is 0.685.
As to U2G C33U C34G G48C G67C, the yeast fitness is not above 0.5.
With U2G G9C A20G A42C C46G C49U G63A A69C, the yeast fitness was not above 0.5.
The same measure for U3A C34U: 0.735; for U2G U28C: 0.825.
Consider U2G U28A, for which the yeast fitness is 0.645.
The same measure for U3A C30U G56A: not above 0.5; for U3A A21C G25U A43C C61A C62U: 0.592.
The figure for U2G U3C C55U C61A is not above 0.5; for U2G G9C A20G G25A A42C C46G C49U A69C it is not above 0.5; for U2G G48C C66U it is 0.519.
For U3A C24A G63A U64A, the yeast fitness is not above 0.5.
For U3A C5G A14G C24A G51C G52C, the yeast fitness was not above 0.5.
In the case of U3A C30G C66G, the yeast fitness was not above 0.5.
For U2G G68C, the yeast fitness was 0.705.
The same measure for U3A C5U A14G C34G A43C: not above 0.5.
With U2G U19A A21G A65U G67C, the yeast fitness was 0.543.
U2G U54C: the yeast fitness was 0.962.
For the variant U2G U54G, the yeast fitness is not above 0.5.
Consider U3A A14U C46G, for which the yeast fitness is not above 0.5.
Turning to U3A C31G G67U, the yeast fitness was 0.542.
The same measure for U3A C62U U64C: 0.77.
On to U3A C4G U8A C49G, for which the yeast fitness is not above 0.5.
With U2G C34G G39C, the yeast fitness was not above 0.5.
On to U2G U35C A42C U47A G63C A69C, for which the yeast fitness is not above 0.5.
For U2G C61U A70G, the yeast fitness is 0.795.
The same measure for U2G C62G A69C: not above 0.5; for U2G G12U A43U: 0.631; for U3A G6C A37U G58A: 0.524.
On to U2G U8C C27U C46U, for which the yeast fitness amounted to 0.789.
For U2G G48C G52C C62G C66U, the yeast fitness was not above 0.5.
The same measure for U3A A21G U35A A40U U54C: not above 0.5.
Regarding U3A A40C C62G G68C, the yeast fitness is not above 0.5.
The figure for U2G G6A C27U G39C is not above 0.5; for U2G G6A C27U A36U C60G it is 0.526.
In the case of U2G C49U C66U, the yeast fitness was determined as 0.606.
Turning to U2G C33A C49G, the yeast fitness was not above 0.5.
For U2G U3C A20G C33U G39A, the yeast fitness was not above 0.5.
U3A C33U: the yeast fitness was 0.791.
U3A C11U C55G A65C: the yeast fitness was not above 0.5.
For the variant U3A A21U C60G C66U, the yeast fitness was not above 0.5.
For the variant U3A C11U A20G, the yeast fitness worked out at 0.654.
With U3A C31U A40C A70G, the yeast fitness was not above 0.5.
The same measure for U3A A21U G51C: not above 0.5; for U3A A37C G44C A45U: not above 0.5.
As for U2G U7G U16C C34U G50A U54C A65U, the yeast fitness was not above 0.5.
Regarding U3A A14G G23C C49G, the yeast fitness was determined as 0.503.
The same measure for U2G G44C G58C: 0.647; for U3A C4U C33U C61A: not above 0.5.
On to U3A C24A U28C C61A, for which the yeast fitness was not above 0.5.
Regarding U2G G52A G56A, the yeast fitness was 0.81.
U3A: the yeast fitness stood at 1.
Turning to U2G G48A G58A, the yeast fitness came to 0.614.
For U3A A20G C22U, the yeast fitness worked out at 0.584.
Consider U2G C34U A36C, for which the yeast fitness was not above 0.5.
The same measure for U3A C22U G39A: not above 0.5; for U2G G6A C31G C33U U59G C66U G68A: not above 0.5; for U2G U26C: 0.918.
Turning to U3A C5G U7C U35A A40U C46G U53A G68C, the yeast fitness is not above 0.5.
On to U3A C4G A42G, for which the yeast fitness is not above 0.5.
As to U3A C4U U7A G12A C30G, the yeast fitness is not above 0.5.
For U3A C31G A43U, the yeast fitness stood at 0.597.
With U2G U16A, the yeast fitness amounted to 1.15.
In the case of U2G U16C, the yeast fitness is 0.969.
On to U3A C34A C49U C55G, for which the yeast fitness was not above 0.5.
The same measure for U3A A21C C33U U35A G51C G68C A70U: 0.564.
Take U3A C5A: the yeast fitness is 0.806.
The same measure for U3A C4U U7A C24U C61A C62G A65G: not above 0.5; for U2G U26G C49G: 0.724.
On to U3A A14C A37C C49U, for which the yeast fitness was not above 0.5.
Take U3A C5A A45C G50C: the yeast fitness is not above 0.5.
Turning to U2G G6A, the yeast fitness was 0.634.
On to U3A C46A A69C, for which the yeast fitness was 0.997.
The same measure for U2G U7C C29G C60A: not above 0.5; for U3A C5G C29G A36C U53G: not above 0.5; for U3A C24G C29A G50C A57C C66U: not above 0.5.
Take U3A A36G A42C: the yeast fitness turned out to be 0.647.
The same measure for U3A A36G A42U: 0.619; for U2G G9C A14C C27U G58A: not above 0.5.
U3A A15G C24A: the yeast fitness was not above 0.5.
The figure for U2G U7G U16C C34U U54C A65U is not above 0.5; for U3A A36G C62U it is 0.69.
As to U2G C34G, the yeast fitness is 0.655.
The same measure for U2G C34U: 0.616; for U3A C5A C33G C34U C61G: not above 0.5; for U3A C4G G41A G63C C66A: 0.576.
Regarding U3A A15U G23C C27U G52A C66U, the yeast fitness was not above 0.5.
On to U3A A15G G48C, for which the yeast fitness came to 0.595.
For U3A A20U C29G A40U G50C, the yeast fitness is not above 0.5.
The same measure for U2G U13G C49U G56A A70G: not above 0.5; for U2G U47G: 0.546; for U3A A40C C55A C66A: not above 0.5.
On to U2G U54A C61U A65C G67U, for which the yeast fitness turned out to be 0.576.
In the case of U2G G25A U53A, the yeast fitness is not above 0.5.
The same measure for U3A C4U U13A G51A: not above 0.5; for U3A A21C C24G G56A: not above 0.5.
As for U3A A14U G50A A69C, the yeast fitness was not above 0.5.
U2G U13A C22U: the yeast fitness was 0.579.
The same measure for U3A C34U C49A G52A: 0.622; for U3A C5A G6C A15G U16A G67U: not above 0.5; for U3A A14G C55U G63C: not above 0.5.
On to U3A C30G C33U G67U, for which the yeast fitness was not above 0.5.
The same measure for U3A A14G A15G A20U A37G G41A C62U C66U: not above 0.5; for U3A C30U A42G C61U: 0.602.
In the case of U3A C24A C30U C62U, the yeast fitness is not above 0.5.
Consider U3A A15C U16A U35A G52C C55A, for which the yeast fitness was not above 0.5.
U3A C27G C31U C33U A42C A70U: the yeast fitness is not above 0.5.
On to U3A G6A C46U, for which the yeast fitness worked out at 0.638.
Consider U2G G17A C24U A36U A37U, for which the yeast fitness worked out at 0.585.
The same measure for U2G C55G: 0.532; for U2G C33G C62U A65U: not above 0.5; for U2G C33G A45G A70U: not above 0.5.
As to U3A A14U A20C, the yeast fitness was not above 0.5.
Consider U2G G10A A69C, for which the yeast fitness is not above 0.5.
Turning to U2G G56A, the yeast fitness was determined as 0.896.
With U2G U8C C22U C24G U32C A37G A69G A70G, the yeast fitness was not above 0.5.
Take U3A A57G: the yeast fitness stood at 0.776.
For the variant U3A A57U, the yeast fitness worked out at 0.754.
With U3A A65U, the yeast fitness was 0.704.
As for U3A A65G, the yeast fitness worked out at 0.899.
As to U3A A43U, the yeast fitness stood at 0.929.
For U3A A43C, the yeast fitness is 0.883.
In the case of U3A A21G A45U G67C, the yeast fitness was not above 0.5.
The figure for U3A C11A C33U A70C is not above 0.5; for U2G U28A C29G G51A G56A G67C it is not above 0.5; for U2G G6A G25A A37U A40C it is not above 0.5.
U3A C11U U35C A65C: the yeast fitness is not above 0.5.
The figure for U2G U8A G23A U26G A43G is 0.576; for U3A C34U G56C it is not above 0.5.
Consider U2G G9C A65C G68A, for which the yeast fitness is not above 0.5.
With U3A C27G A69C, the yeast fitness was not above 0.5.
In the case of U2G C60U, the yeast fitness is 0.782.
As for U2G C34U A69U, the yeast fitness stood at 0.543.
The same measure for U3A A15C: 0.659; for U2G G12C C49U: not above 0.5; for U2G G51C: 0.543.
On to U2G U7C A69U, for which the yeast fitness was not above 0.5.
With U3A A14G G23C, the yeast fitness is 0.716.
The same measure for U2G U26G G44C G58A A65G: not above 0.5.
In the case of U2G U64A, the yeast fitness is 0.776.
U3A C55G A65C: the yeast fitness is not above 0.5.
Consider U2G G6A G23A C29G C55A, for which the yeast fitness was 0.508.
For the variant U3A C33U A45U, the yeast fitness turned out to be 0.834.
The figure for U2G U59C C66A G67A is not above 0.5; for U3A A70G it is 1; for U3A C4U G67C it is 0.624.
As to U3A A36U C55A C62U, the yeast fitness is not above 0.5.
As to U2G C34U U35C, the yeast fitness is not above 0.5.
As to U2G G9C A20G A42C C46G C49U C66U A69C, the yeast fitness was not above 0.5.
For the variant U3A C4A G18C C34U A36G G63C, the yeast fitness is not above 0.5.
For the variant U3A C11G G12A C22U G39A A65G, the yeast fitness was not above 0.5.
In the case of U3A G6C G17A A37U G58A, the yeast fitness is not above 0.5.
In the case of U3A C4U, the yeast fitness worked out at 0.874.
For the variant U3A C4A, the yeast fitness amounted to 0.681.
As for U3A C4G, the yeast fitness was 0.792.
The figure for U3A C5U A42G C46G is not above 0.5.

Source of the values: the RNAGym collection of RNA variant scans (doi:10.1126/science.aae0568).
